# Activity calls are given as the source filed them. The rule behind the calls is not given here.
# Key:
# Trypanosoma cruzi [1] = test: Antitrypanosomal activity against Trypanosoma cruzi; type: functional, organism-based
# Trypanosoma cruzi [2] = test: Antitrypanosomal activity against Trypanosoma cruzi Tulahuen trypomastigotes expressing beta-galactosidase gene incubated for 4 days by beta-galactosidase mediated CPRG substrate hydrolysis assay; type: functional, organism-based; details: 96 h
# In short: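 Tulahuen lacZ (β-galactosidase-expressing) cell-derived trypomastigotes, 5×10^5 per well, exposed 4 days at 37°C to serial concentrations 500 to 3.75 µM. Then PBS with 0.5% Triton X-100 and 100 µM CPRG was added, followed by 4 h at 37°C. Absorbance at 570 nm reflects viability. Run in duplicate. EC50 comes from dose-response curves.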
# [3] = Cytotoxicity in C57BL/6 mouse spleen cells assessed as reduction in cell viability up to 250 uM incubated for 24 hrs by propidium iodide staining based flow cytometry
# In short: (§1)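 Spleen cells from C57BL/6 mice, after red-cell lysis with Tris–NH4Cl, in RPMI with 5% FBS, seeded at 6.5×10^6/mL. Exposed 24 h at 37°C to 250 to 1.50 µM. Stained with 10 µg/mL propidium iodide and read by flow cytometry. 1% Tween 20 was the death control. Run in triplicate.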
# Trypanosoma cruzi [4] = test: Antitrypanosomal activity against Trypanosoma cruzi Y trypomastigotes; type: functional, organism-based
# In short: (§2)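 Y strain trypomastigotes plated at 1×10^6 parasites/mL and exposed to serial concentrations of 500 to 3.75 µM. After 24 h, parasites were removed and counted in a Neubauer chamber. EC50 comes from dose-response curves.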
# [5] = Selectivity index, ratio of CC50 for cytotoxicity in C57BL/6 spleen cells to EC50 for Antitrypanosomal activity against Trypanosoma cruzi Tulahuen trypomastigotes; type: toxicity, cell-based; details: C57BL/6, mouse, read-out: Ratio CC50/EC50
# [6] = Cytotoxicity in C57BL/6 mouse spleen cells assessed as reduction in cell viability incubated for 24 hrs by propidium iodide staining based flow cytometry; in short: as §1
# Trypanothione reductase = Trypanothione reductase (Trypanosoma cruzi, UniProt P28593); test: (§3) Inhibition of Trypanosoma cruzi trypanothione reductase expressed in Escherichia coli BL21 (DE3) pre-incubated for 30 mins using TS2 substrate in presence of NADPH by colorimetric microplate assay
# Sequence of Trypanothione reductase (P28593 whole entry): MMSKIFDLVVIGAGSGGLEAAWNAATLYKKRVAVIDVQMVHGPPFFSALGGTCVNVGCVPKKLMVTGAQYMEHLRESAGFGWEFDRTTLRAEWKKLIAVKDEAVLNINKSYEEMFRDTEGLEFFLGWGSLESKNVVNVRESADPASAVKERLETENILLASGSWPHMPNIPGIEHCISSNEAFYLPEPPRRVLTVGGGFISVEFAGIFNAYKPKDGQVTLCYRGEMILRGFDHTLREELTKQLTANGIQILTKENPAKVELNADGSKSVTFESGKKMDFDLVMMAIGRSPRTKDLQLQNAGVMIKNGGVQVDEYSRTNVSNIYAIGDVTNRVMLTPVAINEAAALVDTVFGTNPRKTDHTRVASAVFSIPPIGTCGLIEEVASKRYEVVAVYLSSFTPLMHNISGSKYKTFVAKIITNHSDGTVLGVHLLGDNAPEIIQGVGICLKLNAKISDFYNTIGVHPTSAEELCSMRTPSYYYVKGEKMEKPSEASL
# In short: (§4)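 Recombinant T. cruzi TR expressed in E. coli BL21DE3 and affinity-purified. Assay: TcTR 5 m-unit, 40 mM HEPES pH 7.5, 0.15 mM NADPH, 1 mM EDTA, 1 µM TS2, compounds in DMSO (final 1% DMSO control). Pre-incubated 30 min at 27°C, then DTNB added, and A412 read every 5 min for 30 min.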
# Trypanosoma cruzi [7] = test: Antitrypanosomal activity against Trypanosoma cruzi Tulahuen amastigotes expressing beta-galactosidase gene infected in LLC-MK2 cells incubated for 4 days after 4 hrs post infection by beta-galactosidase mediated CPRG substrate hydrolysis assay; type: functional, organism-based; details: in the assay text read “24 hrs post infection” for “4 hrs post infection”
# In short: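 LLC-MK2 cells in phenol-red-free RPMI 1640 with 5% FBS, seeded at 2×10^4 cells/mL for 24 h. Infected with Tulahuen lacZ trypomastigotes (3:1 parasite:cell) at 37°C and washed at 4 h. Compounds (500 to 0.24 µM) added 24 h post-infection for 4 days at 37°C. After washing, Triton X-100/100 µM CPRG lysis, 4 h at 37°C, A570. Untreated infected wells were controls.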
# [8] = target: Trypanothione reductase (Trypanosoma cruzi) (UniProt P28593); test: as §3; in short: as §4
# Sequence of Trypanothione reductase (Trypanosoma cruzi) (P28593 whole entry, looked up): as the sequence (P28593 whole entry) above
# Trypanosoma cruzi [9] = test: Antitrypanosomal activity against Trypanosoma cruzi Y trypomastigotes assessed as induction of parasite lysis; type: functional, organism-based; in short: as §2
# Trypanosoma cruzi [10] = test: Growth inhibition of Trypanosoma cruzi amastigotes at 20 ug/ml; type: functional; details: read-out: GI
Structure (SMILES),EC50 (Trypanosoma cruzi [2]) [µM],IC50 (Trypanosoma cruzi [2]) [µM],Activity [3],other results
COc1cc([C@@H]2O[C@@H](c3cc(OC)c(OCc4ccccc4)c(OC)c3)C(CO)=C2C)cc(OC)c1OC,,,,EC50 (Trypanosoma cruzi [1]): 1.5 µM
COc1ccc(C(O)C#CC(O)c2ccccc2)c(OC)c1 (stereo unspecified),37.9,37.8,Non-Toxic,
COc1cc(OC)cc(C2CCC(c3ccccc3)O2)c1 (stereo unspecified),12.1,12.1,Non-Toxic,
COc1cc(C(=O)CCC(=O)c2ccccc2)cc(OC)c1OC,36.9,36.9,Non-Toxic,
O=C(Cn1ccnc1[N+](=O)[O-])NCc1ccccc1 [BENZNIDAZOLE],1.65,,,EC50 (Trypanosoma cruzi [4]): 0.04 µM
COc1cccc(C(=O)CCC(=O)c2ccccc2)c1,18.3,18.3,Non-Toxic,
c1ccc(-c2ccc(-c3ccccc3)o2)cc1,21,21,,selectivity ratio [5]: 9.2; CC50 at 24 h [6]: 194 µM
COc1cccc(-c2ccc(-c3ccccc3)o2)c1,3.34,3.34,Non-Toxic,EC50 (Trypanosoma cruzi [4]): 34.2 µM; IC50 (Trypanothione reductase): 8.9 µM; EC50 (Trypanosoma cruzi [7]): 126 µM
COc1cc(C2CCC(c3ccccc3)O2)cc(OC)c1OC (stereo unspecified),26.2,26.2,Non-Toxic,
COc1cc(-c2ccc(-c3ccccc3)o2)cc(OC)c1OC,29.1,29.1,Non-Toxic,
COc1cc(OC)cc(C(O)C#CC(O)c2ccccc2)c1 (stereo unspecified),4.98,4.98,,selectivity ratio [5]: 15.8; CC50 at 24 h [6]: 78.6 µM
COc1ccc(C2CCC(c3ccccc3)O2)c(OC)c1 (stereo unspecified),0.75,0.75,Non-Toxic,EC50 (Trypanosoma cruzi [4]): 1.05 µM; EC50 (Trypanosoma cruzi [7]): 19.8 µM
COc1ccc(C(O)CCC(O)c2ccccc2)cc1OC (stereo unspecified),83.1,83.2,Non-Toxic,
COc1cccc(C2CCC(c3ccccc3)O2)c1 (stereo unspecified),2.29,2.29,Non-Toxic,EC50 (Trypanosoma cruzi [4]): 34.2 µM; EC50 (Trypanosoma cruzi [7]): 126 µM
COc1ccc(C(=O)CCC(=O)c2ccccc2)cc1OC,36,36,Non-Toxic,
COc1ccc(C(O)C#CC(O)c2ccccc2)cc1 (stereo unspecified),14,14,Non-Toxic,
COc1cc(OC)cc(-c2ccc(-c3ccccc3)o2)c1,0.01,,Non-Toxic,EC50 (Trypanosoma cruzi [4]): 4.08 µM; inhibition [8]: inactive; EC50 (Trypanosoma cruzi [7]): 133 µM
COc1cc([C@@H]2O[C@@H](c3cc(OC)c(OC)c(OC)c3)[C@H](C)[C@H]2C)cc(OC)c1OC [GRANDISIN],28.6,,,EC50 (Trypanosoma cruzi [9]): 3.7 µM
COc1ccc(C(O)C#CC(O)c2ccccc2)cc1OC (stereo unspecified),8.98,8.97,Non-Toxic,
COc1cccc(C(O)CCC(O)c2ccccc2)c1 (stereo unspecified),193,193,Non-Toxic,
NS(=O)(=O)c1ccc(-c2ccco2)cc1,,,,inhibition of growth at 20 µg/mL (Trypanosoma cruzi [10]): 70%

Structure (SMILES),EC50 (Trypanosoma cruzi [2]) [µM],IC50 (Trypanosoma cruzi [2]) [µM],Activity [3],other results
COc1cc(OC)cc(C(=O)CCC(=O)c2ccccc2)c1,1.69,1.69,Non-Toxic,EC50 (Trypanosoma cruzi [4]): 15.9 µM
COc1ccc(C(O)CCC(O)c2ccccc2)c(OC)c1 (stereo unspecified),19.9,19.9,,selectivity ratio [5]: 11.9; CC50 at 24 h [6]: 236 µM
COc1ccc(C(O)CCC(O)c2ccccc2)cc1 (stereo unspecified),68.1,68.1,Non-Toxic,
COc1ccc(-c2ccc(-c3ccc(OC)c(OC)c3)o2)cc1OC,,,,inhibition of growth at 20 µg/mL (Trypanosoma cruzi [10]): 65%
COc1ccc(C2CCC(c3ccccc3)O2)cc1OC (stereo unspecified),24.6,24.6,Non-Toxic,
COc1ccc([C@H]2O[C@@H](c3ccc(OC)c(OC)c3)[C@H](C)[C@H]2C)cc1OC [VERAGUENSIN],2.67,,,EC50 (Trypanosoma cruzi [9]): 2.3 µM
COc1ccc(C2CCC(c3ccccc3)O2)cc1 (stereo unspecified),9.07,9.08,Non-Toxic,
O=C(CCC(=O)c1ccccc1)c1ccccc1,199,199,,selectivity ratio [5]: 1.1; CC50 at 24 h [6]: 220 µM
COc1cc(C(O)CCC(O)c2ccccc2)cc(OC)c1OC (stereo unspecified),77.5,77.4,,selectivity ratio [5]: 1.5; CC50 at 24 h [6]: 115 µM
COc1ccc(C(=O)CCC(=O)c2ccccc2)cc1,15.9,15.9,Non-Toxic,
COc1cc(OC)cc(C(O)CCC(O)c2ccccc2)c1 (stereo unspecified),67.6,67.6,Non-Toxic,
COc1ccc(C(=O)CCC(=O)c2ccccc2)c(OC)c1,7.79,7.8,Non-Toxic,EC50 (Trypanosoma cruzi [4]): 1.76 µM
c1ccc(C2CCC(c3ccccc3)O2)cc1 (stereo unspecified),37.3,37.3,Non-Toxic,
OC(C#CC(O)c1ccccc1)c1ccccc1 (stereo unspecified),18.7,18.7,Non-Toxic,
COc1cc(C(O)C#CC(O)c2ccccc2)cc(OC)c1OC (stereo unspecified),4.88,4.88,Non-Toxic,EC50 (Trypanosoma cruzi [4]): 97.1 µM
OC(CCC(O)c1ccccc1)c1ccccc1 (stereo unspecified),33.2,33.2,,selectivity ratio [5]: 5; CC50 at 24 h [6]: 166 µM
COc1ccc(-c2ccc(-c3ccccc3)o2)cc1OC,1.34,1.34,Non-Toxic,EC50 (Trypanosoma cruzi [4]): 32.6 µM; IC50 (Trypanothione reductase): 19.2 µM; EC50 (Trypanosoma cruzi [7]): 126 µM
COc1cccc(C(O)C#CC(O)c2ccccc2)c1 (stereo unspecified),39.1,39.1,Non-Toxic,
COc1ccc(-c2ccc(-c3ccccc3)o2)cc1,4.75,4.75,Non-Toxic,EC50 (Trypanosoma cruzi [4]): 19.2 µM; IC50 (Trypanothione reductase): 7.4 µM; EC50 (Trypanosoma cruzi [7]): 127 µM
COc1ccc(-c2ccc(-c3ccccc3)o2)c(OC)c1,1.12,1.12,Non-Toxic,EC50 (Trypanosoma cruzi [4]): 35.9 µM; IC50 (Trypanothione reductase): 17.7 µM; EC50 (Trypanosoma cruzi [7]): 19 µM
